Laboratory results from ChEMBL document CHEMBL3046780, “Syntheses and herbicidal activity of new triazolopyrimidine-2-sulfonamides as acetohydroxyacid synthase inhibitor” (Bioorg Med Chem, 2010).

Experiments:
[1] = test system: Cyperus iria; assay: Post-emergence herbicidal activity against Cyperus iria assessed as growth inhibition at 37.5 g ai/ha measured 15 days post compound treatment under green house conditions; type: functional; conditions: 360 h, read-out: GI
In short: (§1)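 Compounds formulated as 100 g/L emulsifiable concentrate (DMF solvent, Tween-80 emulsifier), diluted with water, sprayed post-emergence on pot-grown weeds in clay soil (pH 6.5, 1.6% organic matter). Seeds sown 1-3 cm deep, grown at 15-30 °C. Dicots were treated at the 2-leaf stage and monocots at the 1-leaf stage. Untreated and DMF-treated controls were included. Injury was rated visually 15 days after treatment.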

[2] = test system: Chenopodium album; assay: Post-emergence herbicidal activity against Chenopodium album assessed as growth inhibition at 37.5 g ai/ha measured 15 days post compound treatment under green house conditions; type: functional; conditions: 360 h, read-out: GI; in short: as §1
[3] = test system: Rumex acetosa; assay: Post-emergence herbicidal activity against Rumex acetosa assessed as growth inhibition at 37.5 g ai/ha measured 15 days post compound treatment under green house conditions; type: functional; conditions: 360 h, read-out: GI; in short: as §1
[4] = test system: Amaranthus retroflexus; assay: Post-emergence herbicidal activity against Amaranthus retroflexus assessed as growth inhibition at 75 g ai/ha measured 15 days post compound treatment under green house conditions; type: functional; conditions: 360 h, read-out: GI; in short: as §1
[5] = test system: Amaranthus retroflexus; assay: Post-emergence herbicidal activity against Amaranthus retroflexus assessed as growth inhibition at 37.5 g ai/ha measured 15 days post compound treatment under green house conditions; type: functional; conditions: 360 h, read-out: GI; in short: as §1
[6] = test system: Rumex acetosa; assay: Post-emergence herbicidal activity against Rumex acetosa assessed as growth inhibition at 75 g ai/ha measured 15 days post compound treatment under green house conditions; type: functional; conditions: 360 h, read-out: GI; in short: as §1
[7] = test system: Galium aparine; assay: Post-emergence herbicidal activity against Galium aparine assessed as growth inhibition at 75 g ai/ha measured 15 days post compound treatment under green house conditions; type: functional; conditions: 360 h, read-out: GI; in short: as §1
[8] = test system: Eclipta prostrata; assay: Post-emergence herbicidal activity against Eclipta prostrata assessed as growth inhibition at 37.5 g ai/ha measured 15 days post compound treatment under green house conditions; type: functional; conditions: 360 h, read-out: GI; in short: as §1
[9] = target: T1, Acetolactate synthase, chloroplastic (Arabidopsis thaliana, UniProt P17597)
T1 sequence (P17597 whole entry): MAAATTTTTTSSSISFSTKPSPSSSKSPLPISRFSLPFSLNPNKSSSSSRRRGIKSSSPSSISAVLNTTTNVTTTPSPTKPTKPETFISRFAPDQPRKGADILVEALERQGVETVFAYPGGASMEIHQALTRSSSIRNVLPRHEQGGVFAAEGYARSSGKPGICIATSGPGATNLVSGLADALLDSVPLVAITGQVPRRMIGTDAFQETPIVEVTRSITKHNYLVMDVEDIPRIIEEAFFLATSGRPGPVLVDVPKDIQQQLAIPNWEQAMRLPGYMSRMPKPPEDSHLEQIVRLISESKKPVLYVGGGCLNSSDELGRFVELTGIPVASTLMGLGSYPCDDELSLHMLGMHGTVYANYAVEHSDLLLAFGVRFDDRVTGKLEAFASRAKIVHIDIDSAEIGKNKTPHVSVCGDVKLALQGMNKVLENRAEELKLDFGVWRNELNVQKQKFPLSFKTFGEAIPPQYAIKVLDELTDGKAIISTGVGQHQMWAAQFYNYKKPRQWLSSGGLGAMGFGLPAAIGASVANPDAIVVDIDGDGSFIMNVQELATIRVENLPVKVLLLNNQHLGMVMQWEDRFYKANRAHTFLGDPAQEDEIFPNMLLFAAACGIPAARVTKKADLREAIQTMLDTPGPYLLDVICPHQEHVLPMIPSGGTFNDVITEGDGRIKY

[10] = test system: Galium aparine; assay: Post-emergence herbicidal activity against Galium aparine assessed as growth inhibition at 150 g ai/ha measured 15 days post compound treatment under green house conditions; type: functional; conditions: 360 h, read-out: GI; in short: as §1
[11] = test system: Rumex acetosa; assay: Post-emergence herbicidal activity against Rumex acetosa assessed as growth inhibition at 150 g ai/ha measured 15 days post compound treatment under green house conditions; type: functional; conditions: 360 h, read-out: GI; in short: as §1
[12] = test system: Cyperus iria; assay: Post-emergence herbicidal activity against Cyperus iria assessed as growth inhibition at 150 g ai/ha measured 15 days post compound treatment under green house conditions; type: functional; conditions: 360 h, read-out: GI; in short: as §1
[13] = test system: Digitaria sanguinalis; assay: Post-emergence herbicidal activity against Digitaria sanguinalis (hairy crabgrass) assessed as growth inhibition at 150 g ai/ha measured 15 days post compound treatment under green house conditions; type: functional; conditions: 360 h, read-out: GI; in short: as §1
[14] = test system: Amaranthus retroflexus; assay: Post-emergence herbicidal activity against Amaranthus retroflexus assessed as growth inhibition at 150 g ai/ha measured 15 days post compound treatment under green house conditions; type: functional; conditions: 360 h, read-out: GI; in short: as §1
[15] = test system: Cerastium arvense; assay: Post-emergence herbicidal activity against Cerastium arvense assessed as growth inhibition at 150 g ai/ha measured 15 days post compound treatment under green house conditions; type: functional; conditions: 360 h, read-out: GI; in short: as §1
[16] = test system: Galium aparine; assay: Post-emergence herbicidal activity against Galium aparine assessed as growth inhibition at 37.5 g ai/ha measured 15 days post compound treatment under green house conditions; type: functional; conditions: 360 h, read-out: GI; in short: as §1
[17] = test system: Chenopodium album; assay: Post-emergence herbicidal activity against Chenopodium album assessed as growth inhibition at 150 g ai/ha measured 15 days post compound treatment under green house conditions; type: functional; conditions: 360 h, read-out: GI; in short: as §1
[18] = test system: Cerastium arvense; assay: Post-emergence herbicidal activity against Cerastium arvense assessed as growth inhibition at 37.5 g ai/ha measured 15 days post compound treatment under green house conditions; type: functional; conditions: 360 h, read-out: GI; in short: as §1
[19] = test system: Polygonum humifusum; assay: Post-emergence herbicidal activity against Polygonum humifusum assessed as growth inhibition at 150 g ai/ha measured 15 days post compound treatment under green house conditions; type: functional; conditions: 360 h, read-out: GI; in short: as §1
[20] = test system: Cyperus iria; assay: Post-emergence herbicidal activity against Cyperus iria assessed as growth inhibition at 75 g ai/ha measured 15 days post compound treatment under green house conditions; type: functional; conditions: 360 h, read-out: GI; in short: as §1
[21] = test system: Echinochloa crus-galli; assay: Post-emergence herbicidal activity against Echinochloa crus-galli (barnyard grass) assessed as growth inhibition at 150 g ai/ha measured 15 days post compound treatment under green house conditions; type: functional; conditions: 360 h, read-out: GI; in short: as §1
[22] = test system: Brassica juncea; assay: Post-emergence herbicidal activity against Brassica juncea assessed as growth inhibition at 150 g ai/ha measured 15 days post compound treatment under green house conditions; type: functional; conditions: 360 h, read-out: GI; in short: as §1
[23] = test system: Eclipta prostrata; assay: Post-emergence herbicidal activity against Eclipta prostrata assessed as growth inhibition at 75 g ai/ha measured 15 days post compound treatment under green house conditions; type: functional; conditions: 360 h, read-out: GI; in short: as §1
[24] = test system: Polygonum humifusum; assay: Post-emergence herbicidal activity against Polygonum humifusum assessed as growth inhibition at 75 g ai/ha measured 15 days post compound treatment under green house conditions; type: functional; conditions: 360 h, read-out: GI; in short: as §1
[25] = test system: Chenopodium album; assay: Post-emergence herbicidal activity against Chenopodium album assessed as growth inhibition at 75 g ai/ha measured 15 days post compound treatment under green house conditions; type: functional; conditions: 360 h, read-out: GI; in short: as §1
[26] = test system: Poa annua; assay: Post-emergence herbicidal activity against Poa annua assessed as growth inhibition at 150 g ai/ha measured 15 days post compound treatment under green house conditions; type: functional; conditions: 360 h, read-out: GI; in short: as §1
[27] = test system: Eclipta prostrata; assay: Post-emergence herbicidal activity against Eclipta prostrata assessed as growth inhibition at 150 g ai/ha measured 15 days post compound treatment under green house conditions; type: functional; conditions: 360 h, read-out: GI; in short: as §1
[28] = test system: Cerastium arvense; assay: Post-emergence herbicidal activity against Cerastium arvense assessed as growth inhibition at 75 g ai/ha measured 15 days post compound treatment under green house conditions; type: functional; conditions: 360 h, read-out: GI; in short: as §1
[29] = test system: Polygonum humifusum; assay: Post-emergence herbicidal activity against Polygonum humifusum assessed as growth inhibition at 37.5 g ai/ha measured 15 days post compound treatment under green house conditions; type: functional; conditions: 360 h, read-out: GI; in short: as §1

Row | SMILES | inhibition of growth at 37.5 g/ha [1] [%] | inhibition of growth at 37.5 g/ha [2] [%] | inhibition of growth at 37.5 g/ha [3] [%] | inhibition of growth at 75 g/ha [4] [%] | inhibition of growth at 37.5 g/ha [5] [%] | inhibition of growth at 75 g/ha [6] [%] | inhibition of growth at 75 g/ha [7] [%] | inhibition of growth at 37.5 g/ha [8] [%] | inhibition of growth at 150 g/ha [10] [%] | inhibition of growth at 150 g/ha [11] [%] | inhibition of growth at 150 g/ha [12] [%] | inhibition of growth at 150 g/ha [13] [%] | inhibition of growth at 150 g/ha [14] [%] | inhibition of growth at 150 g/ha [15] [%] | inhibition of growth at 37.5 g/ha [16] [%] | inhibition of growth at 150 g/ha [17] [%] | inhibition of growth at 37.5 g/ha [18] [%] | inhibition of growth at 150 g/ha [19] [%] | inhibition of growth at 75 g/ha [20] [%] | inhibition of growth at 150 g/ha [21] [%] | also measured
1 | Cc1nc(C(F)(F)F)cc2nc(S(=O)(=O)Nc3c(F)cccc3F)nn12 | < 50 | ≥ 80 | 50 | < 50 | < 50 | 50 | ≥ 80 | 50 | ≥ 80 | 50 | < 50 | < 50 | < 50 | 50 | 50 | ≥ 90 | 50 | 50 | < 50 | < 50 | Ki [9]: 70.6 µM; inhibition of growth at 150 g/ha [22]: ≥ 80%; inhibition of growth at 75 g/ha [23]: ≥ 80%; inhibition of growth at 75 g/ha [24]: < 50%; inhibition of growth at 75 g/ha [25]: ≥ 80%; inhibition of growth at 150 g/ha [26]: < 50%; inhibition of growth at 150 g/ha [27]: ≥ 80%; inhibition of growth at 75 g/ha [28]: 50%; inhibition of growth at 37.5 g/ha [29]: < 50%
2 | COC(=O)c1cccc(Cl)c1NS(=O)(=O)c1nc2c(Cl)c(C)nc(C)n2n1 | 50 | ≥ 80 | 50 | 50 | 50 | 50 | ≥ 80 | 50 | ≥ 80 | 50 | 50 | < 50 | 50 | 50 | ≥ 80 | ≥ 80 | < 50 | 50 | 50 | < 50 | inhibition of growth at 150 g/ha [22]: ≥ 90%; inhibition of growth at 75 g/ha [23]: 50%; inhibition of growth at 75 g/ha [24]: 50%; inhibition of growth at 75 g/ha [25]: ≥ 80%; inhibition of growth at 150 g/ha [26]: < 50%; inhibition of growth at 150 g/ha [27]: ≥ 50%; inhibition of growth at 75 g/ha [28]: 50%; inhibition of growth at 37.5 g/ha [29]: 50%
3 | Cc1nc(C(F)(F)F)cc2nc(S(=O)(=O)Nc3c(Cl)cccc3Cl)nn12 | 50 | ≥ 80 | ≥ 80 | < 50 | < 50 | ≥ 80 | ≥ 80 | 50 | ≥ 80 | ≥ 80 | 50 | < 50 | < 50 | 50 | 50 | ≥ 90 | < 50 | ≥ 80 | 50 | < 50 | Ki [9]: 5.02 µM; inhibition of growth at 150 g/ha [22]: ≥ 90%; inhibition of growth at 75 g/ha [23]: 50%; inhibition of growth at 75 g/ha [24]: ≥ 80%; inhibition of growth at 75 g/ha [25]: ≥ 80%; inhibition of growth at 150 g/ha [26]: < 50%; inhibition of growth at 150 g/ha [27]: ≥ 90%; inhibition of growth at 75 g/ha [28]: 50%; inhibition of growth at 37.5 g/ha [29]: 50%
